From ChEMBL document CHEMBL2417367 (Bioorg Med Chem, 2013)

Key:
[1] = biological target: Mast/stem cell growth factor receptor Kit (Homo sapiens, UniProt P10721); assay: Inhibition of c-KIT (unknown origin) using poly(Glu,Tyr) as substrate after 30 mins by HTRF assay
Outline: (§1)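 HTRF kinase assay on plates precoated with poly(Glu,Tyr) 4:1 (20 µg/mL). ATP was added as a 10 mM solution in 50 mM HEPES pH 7.0 buffer with DTT, MgCl2, MnCl2 and 0.1% NaN3. Compounds were in 1% DMSO, and purified kinase started the reaction (30 min, 25 °C). Streptavidin-XL665/TK antibody cryptate stopped it, read at 320/615 nm. Inhibition was scaled to enzyme and no-enzyme controls; IC50 from curves.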

[2] = biological target: Macrophage-stimulating protein receptor (Homo sapiens, UniProt Q04912); assay: Inhibition of RON (unknown origin) using poly(Glu,Tyr) as substrate after 30 mins by HTRF assay; outline: as §1
A549 = assay: Cytotoxicity against human A549 cells after 72 hrs by MTT assay; format: functional, cell-based; conditions: A549, 72 h
cells = conditions: Homo sapiens, U-87 MG, 72 h
[3] = biological target: T1, Receptor-type tyrosine-protein kinase FLT3 (Homo sapiens, UniProt P36888); assay: Inhibition of FLT-3 (unknown origin) using poly(Glu,Tyr) as substrate after 30 mins by HTRF assay; outline: as §1
T1 sequence (P36888 whole entry): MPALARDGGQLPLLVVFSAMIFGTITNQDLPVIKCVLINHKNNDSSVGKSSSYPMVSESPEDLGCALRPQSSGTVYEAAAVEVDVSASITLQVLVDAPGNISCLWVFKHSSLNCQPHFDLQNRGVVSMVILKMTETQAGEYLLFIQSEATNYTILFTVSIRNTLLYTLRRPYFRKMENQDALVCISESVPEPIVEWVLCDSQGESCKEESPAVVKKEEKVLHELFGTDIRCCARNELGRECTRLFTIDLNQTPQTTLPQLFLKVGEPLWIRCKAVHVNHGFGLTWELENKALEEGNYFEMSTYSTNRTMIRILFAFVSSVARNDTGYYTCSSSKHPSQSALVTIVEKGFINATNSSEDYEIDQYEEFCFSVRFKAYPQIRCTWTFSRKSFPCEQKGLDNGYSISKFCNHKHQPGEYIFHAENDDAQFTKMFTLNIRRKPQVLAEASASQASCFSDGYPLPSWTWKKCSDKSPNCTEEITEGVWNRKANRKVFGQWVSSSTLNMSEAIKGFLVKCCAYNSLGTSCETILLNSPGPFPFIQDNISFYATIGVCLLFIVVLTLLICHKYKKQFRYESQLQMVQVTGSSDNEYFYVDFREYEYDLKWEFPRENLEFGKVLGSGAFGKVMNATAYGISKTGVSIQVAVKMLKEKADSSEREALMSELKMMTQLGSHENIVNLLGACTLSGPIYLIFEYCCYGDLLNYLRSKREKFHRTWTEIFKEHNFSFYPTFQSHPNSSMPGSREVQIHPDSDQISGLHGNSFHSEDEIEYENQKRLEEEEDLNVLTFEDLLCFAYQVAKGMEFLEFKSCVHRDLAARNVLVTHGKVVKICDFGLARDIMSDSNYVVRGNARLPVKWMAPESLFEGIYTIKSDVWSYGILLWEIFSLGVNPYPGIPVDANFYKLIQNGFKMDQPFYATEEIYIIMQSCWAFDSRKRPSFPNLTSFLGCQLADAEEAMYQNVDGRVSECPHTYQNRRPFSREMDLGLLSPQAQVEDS

[4] = biological target: Epidermal growth factor receptor (Homo sapiens, UniProt P00533); assay: Inhibition of EGFR (unknown origin) using poly(Glu,Tyr) as substrate after 30 mins by HTRF assay
Outline: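 HTRF kinase assay with purified kinase protein on precoated poly(Glu,Tyr) 4:1 substrate (20 µg/mL). Buffer was 50 mM HEPES pH 7.0 with DTT, MgCl2, MnCl2 and 0.1% NaN3, plus ATP added from a 10 mM solution. Compounds were in 1% DMSO. Reaction ran 30 min at 25 °C and was stopped with Streptavidin-XL665 and TK antibody-cryptate. Read at 320/615 nm; % inhibition from max/min controls, IC50 from inhibition curves.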

[5] = biological target: Platelet-derived growth factor receptor alpha (Homo sapiens, UniProt P16234); assay: Inhibition of PDGFRalpha (unknown origin) using poly(Glu,Tyr) as substrate after 30 mins by HTRF assay; outline: as §1
[6] = biological target: Vascular endothelial growth factor receptor 2 (Homo sapiens, UniProt P35968); assay: Inhibition of KDR (unknown origin) using poly(Glu,Tyr) as substrate after 30 mins by HTRF assay; outline: as §1
NCI-H460 = assay: cells; conditions: Homo sapiens, NCI-H460, 72 h
SMMC-7721 = assay: cells; conditions: Homo sapiens, SMMC-7721, 72 h
HT-29 = assay: cells; conditions: Homo sapiens, HT-29, 72 h
MKN-45 = assay: cells; conditions: Homo sapiens, MKN-45, 72 h
MDA-MB-231 = assay: Cytotoxicity against human MDA-MB-231 cells after 72 hrs by MTT assay; format: functional, cell-based; conditions: MDA-MB-231, 72 h
Outline: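 Cells were grown in MEM with 10% FBS. About 4×10^3 cells per well were seeded and incubated 24 h at 37 °C in 5% CO2. Compounds were then added at set final concentrations for 72 h. MTT (final 5 µg/mL) was added for 4 h at 37 °C, and formazan was dissolved in DMSO and read at 492 nm against a 630 nm reference. Each line was tested three times; IC50 is mean ± SD.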

Chain of Vascular endothelial growth factor receptor 2 (P35968 whole entry): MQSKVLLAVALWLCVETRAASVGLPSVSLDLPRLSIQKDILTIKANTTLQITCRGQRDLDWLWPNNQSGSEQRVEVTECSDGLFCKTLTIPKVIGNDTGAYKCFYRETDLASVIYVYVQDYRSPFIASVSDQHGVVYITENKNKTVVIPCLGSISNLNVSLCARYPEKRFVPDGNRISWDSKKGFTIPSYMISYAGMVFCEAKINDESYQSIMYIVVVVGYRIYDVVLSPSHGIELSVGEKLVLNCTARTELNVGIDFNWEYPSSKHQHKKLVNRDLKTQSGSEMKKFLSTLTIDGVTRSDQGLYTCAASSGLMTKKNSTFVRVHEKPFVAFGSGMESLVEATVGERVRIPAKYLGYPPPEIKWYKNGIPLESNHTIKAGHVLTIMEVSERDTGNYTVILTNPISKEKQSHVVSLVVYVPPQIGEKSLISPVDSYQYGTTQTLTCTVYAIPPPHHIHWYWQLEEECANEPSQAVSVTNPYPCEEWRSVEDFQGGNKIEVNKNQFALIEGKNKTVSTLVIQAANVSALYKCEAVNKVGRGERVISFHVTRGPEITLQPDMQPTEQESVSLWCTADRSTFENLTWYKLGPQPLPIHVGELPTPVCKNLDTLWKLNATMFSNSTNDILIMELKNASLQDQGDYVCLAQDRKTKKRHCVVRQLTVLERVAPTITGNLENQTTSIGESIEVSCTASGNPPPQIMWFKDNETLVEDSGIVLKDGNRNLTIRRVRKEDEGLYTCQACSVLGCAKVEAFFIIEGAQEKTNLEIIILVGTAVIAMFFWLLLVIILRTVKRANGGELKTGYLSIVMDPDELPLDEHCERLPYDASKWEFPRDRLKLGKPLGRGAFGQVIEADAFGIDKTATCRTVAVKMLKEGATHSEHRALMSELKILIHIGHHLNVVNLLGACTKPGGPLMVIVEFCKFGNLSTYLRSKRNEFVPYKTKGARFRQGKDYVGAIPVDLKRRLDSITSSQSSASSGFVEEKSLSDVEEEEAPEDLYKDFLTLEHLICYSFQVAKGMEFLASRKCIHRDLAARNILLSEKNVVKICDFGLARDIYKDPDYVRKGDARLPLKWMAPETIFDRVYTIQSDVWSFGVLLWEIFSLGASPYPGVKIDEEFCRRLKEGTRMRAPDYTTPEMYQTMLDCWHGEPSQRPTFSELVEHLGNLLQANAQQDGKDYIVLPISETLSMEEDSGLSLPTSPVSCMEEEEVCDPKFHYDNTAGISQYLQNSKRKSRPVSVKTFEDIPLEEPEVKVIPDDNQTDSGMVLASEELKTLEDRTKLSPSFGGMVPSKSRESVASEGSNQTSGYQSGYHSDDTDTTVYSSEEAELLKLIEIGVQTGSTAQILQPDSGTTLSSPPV
Chain of Platelet-derived growth factor receptor alpha (P16234 whole entry): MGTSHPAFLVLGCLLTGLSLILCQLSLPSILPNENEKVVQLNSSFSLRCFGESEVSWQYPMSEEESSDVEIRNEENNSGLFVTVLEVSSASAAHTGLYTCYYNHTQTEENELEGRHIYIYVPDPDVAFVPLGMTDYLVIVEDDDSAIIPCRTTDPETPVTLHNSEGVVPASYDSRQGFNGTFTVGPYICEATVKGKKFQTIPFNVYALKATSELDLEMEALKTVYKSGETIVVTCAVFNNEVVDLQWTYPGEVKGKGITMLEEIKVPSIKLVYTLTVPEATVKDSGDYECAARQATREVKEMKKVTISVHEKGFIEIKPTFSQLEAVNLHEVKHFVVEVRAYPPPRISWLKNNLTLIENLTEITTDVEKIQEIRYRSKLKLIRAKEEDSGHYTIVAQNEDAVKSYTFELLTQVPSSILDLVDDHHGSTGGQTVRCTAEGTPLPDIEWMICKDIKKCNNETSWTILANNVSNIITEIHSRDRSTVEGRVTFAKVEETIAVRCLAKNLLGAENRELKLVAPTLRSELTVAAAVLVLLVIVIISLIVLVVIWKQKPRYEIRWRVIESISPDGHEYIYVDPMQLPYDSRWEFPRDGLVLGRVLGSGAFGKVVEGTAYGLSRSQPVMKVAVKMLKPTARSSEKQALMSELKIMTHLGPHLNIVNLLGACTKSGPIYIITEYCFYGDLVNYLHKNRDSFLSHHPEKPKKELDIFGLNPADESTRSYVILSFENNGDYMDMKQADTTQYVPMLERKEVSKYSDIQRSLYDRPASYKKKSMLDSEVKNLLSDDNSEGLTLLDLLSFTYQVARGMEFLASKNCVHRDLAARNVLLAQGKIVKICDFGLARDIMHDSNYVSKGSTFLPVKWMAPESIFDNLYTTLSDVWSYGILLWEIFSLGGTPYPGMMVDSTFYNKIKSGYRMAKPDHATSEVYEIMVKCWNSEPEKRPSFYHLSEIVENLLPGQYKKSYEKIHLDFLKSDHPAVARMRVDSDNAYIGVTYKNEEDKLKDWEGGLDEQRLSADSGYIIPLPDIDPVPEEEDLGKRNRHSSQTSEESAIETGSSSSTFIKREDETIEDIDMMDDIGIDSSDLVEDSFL
Chain of Epidermal growth factor receptor (P00533 whole entry): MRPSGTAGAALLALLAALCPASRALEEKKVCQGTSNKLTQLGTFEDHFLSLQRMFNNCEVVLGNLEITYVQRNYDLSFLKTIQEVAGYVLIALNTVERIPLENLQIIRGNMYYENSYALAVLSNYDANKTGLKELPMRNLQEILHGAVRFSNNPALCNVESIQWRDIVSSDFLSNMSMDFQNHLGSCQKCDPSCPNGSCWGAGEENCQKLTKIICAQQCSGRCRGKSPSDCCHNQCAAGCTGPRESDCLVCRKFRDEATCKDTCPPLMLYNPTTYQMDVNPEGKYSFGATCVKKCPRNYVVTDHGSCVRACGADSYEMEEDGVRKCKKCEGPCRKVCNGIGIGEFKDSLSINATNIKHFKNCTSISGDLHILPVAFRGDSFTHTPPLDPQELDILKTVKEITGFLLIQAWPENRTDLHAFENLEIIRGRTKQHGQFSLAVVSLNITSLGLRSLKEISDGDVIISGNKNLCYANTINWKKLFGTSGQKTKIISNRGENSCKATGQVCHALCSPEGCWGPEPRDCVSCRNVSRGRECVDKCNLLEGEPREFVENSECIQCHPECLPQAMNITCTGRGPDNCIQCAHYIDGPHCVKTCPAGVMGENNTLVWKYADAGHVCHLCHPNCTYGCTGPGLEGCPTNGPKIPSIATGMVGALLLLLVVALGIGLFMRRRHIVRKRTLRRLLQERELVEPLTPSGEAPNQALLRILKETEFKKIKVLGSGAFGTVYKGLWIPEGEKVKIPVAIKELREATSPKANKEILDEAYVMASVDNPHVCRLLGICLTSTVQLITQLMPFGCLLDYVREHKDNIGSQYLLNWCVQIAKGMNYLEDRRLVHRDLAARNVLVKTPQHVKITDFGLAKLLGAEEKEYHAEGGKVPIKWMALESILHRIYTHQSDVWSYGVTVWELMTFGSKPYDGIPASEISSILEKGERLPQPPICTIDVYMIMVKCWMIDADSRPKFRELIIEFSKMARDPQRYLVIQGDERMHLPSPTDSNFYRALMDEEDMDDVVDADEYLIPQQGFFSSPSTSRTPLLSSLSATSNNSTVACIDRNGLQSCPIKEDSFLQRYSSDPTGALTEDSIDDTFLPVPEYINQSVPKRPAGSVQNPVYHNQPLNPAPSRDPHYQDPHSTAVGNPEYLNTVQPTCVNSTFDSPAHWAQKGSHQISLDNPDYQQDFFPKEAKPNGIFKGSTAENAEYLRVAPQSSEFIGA
Chain of Mast/stem cell growth factor receptor Kit (P10721 whole entry): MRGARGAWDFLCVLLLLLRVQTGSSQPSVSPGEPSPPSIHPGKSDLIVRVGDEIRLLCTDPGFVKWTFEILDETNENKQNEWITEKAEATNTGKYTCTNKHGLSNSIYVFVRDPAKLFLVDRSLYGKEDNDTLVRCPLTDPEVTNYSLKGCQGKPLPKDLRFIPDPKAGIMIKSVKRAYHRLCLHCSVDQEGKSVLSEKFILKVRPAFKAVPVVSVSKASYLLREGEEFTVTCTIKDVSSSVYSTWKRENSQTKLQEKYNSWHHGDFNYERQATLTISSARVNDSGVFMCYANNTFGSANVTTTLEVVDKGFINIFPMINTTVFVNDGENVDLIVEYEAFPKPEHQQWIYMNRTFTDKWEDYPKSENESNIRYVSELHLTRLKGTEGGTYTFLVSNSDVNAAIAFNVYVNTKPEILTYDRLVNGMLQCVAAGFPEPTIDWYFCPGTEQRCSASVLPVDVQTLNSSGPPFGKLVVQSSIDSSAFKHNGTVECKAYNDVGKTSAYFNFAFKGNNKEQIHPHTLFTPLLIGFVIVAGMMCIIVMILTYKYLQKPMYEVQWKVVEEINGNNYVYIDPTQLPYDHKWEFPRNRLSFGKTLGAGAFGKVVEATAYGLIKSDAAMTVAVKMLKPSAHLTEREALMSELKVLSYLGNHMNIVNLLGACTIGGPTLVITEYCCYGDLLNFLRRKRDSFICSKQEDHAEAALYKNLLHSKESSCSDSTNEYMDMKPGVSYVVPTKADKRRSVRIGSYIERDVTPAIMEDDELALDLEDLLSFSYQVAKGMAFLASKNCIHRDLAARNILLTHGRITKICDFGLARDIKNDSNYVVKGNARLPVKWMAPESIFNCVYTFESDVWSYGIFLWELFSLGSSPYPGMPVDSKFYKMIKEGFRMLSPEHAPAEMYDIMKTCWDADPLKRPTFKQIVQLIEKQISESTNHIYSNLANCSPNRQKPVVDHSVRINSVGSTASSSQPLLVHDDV

SMILES: COc1cc2c(Oc3ccc(NC(=O)N/N=C/c4ccc(F)cc4F)cc3F)ccnc2cc1OCCCN1CCC(C)CC1
- IC50 [1]: 230 nM
- IC50 [2]: 18.7 nM
- IC50 (A549): 80 nM
- IC50 (cells): 9.7 nM
- IC50 [3]: 380 nM
- IC50 [4]: > 100000 nM
- IC50 [5]: 390 nM
- IC50 [6]: 690 nM
- IC50 (NCI-H460): 57 nM
- IC50 (SMMC-7721): 290 nM
- IC50 (HT-29): 80 nM
- IC50 (MKN-45): 510 nM
- IC50 (MDA-MB-231): 1100 nM
